Results reported in ChEMBL document CHEMBL4118251 (J Med Chem, 2018).
Peptide text beside a SMILES is read from it.

Legend:
[1] = molecular target: T1, Glucagon-like peptide 1 receptor (Homo sapiens, UniProt P43220); test: Displacement of [125I]GLP-1 from human GLP1R expressed in HEK293 cell membranes after 180 mins by microbeta counting method
Outline: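 Membranes from HEK-293 cells expressing human GLP-1 receptor (1 μg protein/well) were coated on WGA SPA beads. […] The buffer was HEPES pH 7.4 with EDTA, NaCl, MgCl2, CaCl2, protease inhibitors and 0.1% BSA. Plates were read after a 180 min delay.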

[2] = molecular target: T1, Glucagon-like peptide 1 receptor; test: Agonist activity at human GLP1R expressed in HEK293 cells assessed as cAMP accumulation after 30 mins by HTRF assay; assay type: functional, cell-based
Glucagon receptor = Glucagon receptor (Homo sapiens, UniProt P47871); test: Agonist activity at human glucagon receptor expressed in HEK293 cells assessed as cAMP accumulation after 30 mins by HTRF assay; assay type: functional, cell-based
[3] = molecular target: T2, Gastric inhibitory polypeptide receptor (Homo sapiens, UniProt P48546); test: Agonist activity at human GIP receptor expressed in HEK293 cells assessed as cAMP accumulation after 30 mins by HTRF assay; assay type: functional, cell-based
T2 sequence (P48546 whole entry): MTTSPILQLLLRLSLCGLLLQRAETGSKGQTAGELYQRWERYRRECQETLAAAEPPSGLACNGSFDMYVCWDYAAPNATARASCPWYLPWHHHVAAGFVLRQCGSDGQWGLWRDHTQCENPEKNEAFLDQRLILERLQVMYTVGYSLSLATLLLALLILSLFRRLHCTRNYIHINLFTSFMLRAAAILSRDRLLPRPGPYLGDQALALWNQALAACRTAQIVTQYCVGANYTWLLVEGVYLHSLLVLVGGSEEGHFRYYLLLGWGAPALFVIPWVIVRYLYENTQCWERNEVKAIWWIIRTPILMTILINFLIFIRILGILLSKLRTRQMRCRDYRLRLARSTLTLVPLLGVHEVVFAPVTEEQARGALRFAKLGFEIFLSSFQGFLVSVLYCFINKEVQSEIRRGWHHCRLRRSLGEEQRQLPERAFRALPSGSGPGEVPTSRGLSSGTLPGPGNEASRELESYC

Homo sapiens [4] = organism: Homo sapiens; test: Selectivity ratio of EC50 for human glucagon receptor expressed in HEK293 cells to EC50 for human GLP1R expressed in HEK293 cells; assay type: cell-based
Outline: (§1)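 HEK293 lines stably expressing human or monkey receptor were detached with accutase. Cells were resuspended at 400 000 cells/mL in HBSS/20 mM HEPES/0.1% BSA/2 mM IBMX and exposed to peptide for 30 min at room temperature. cAMP was read by HTRF (665/620 nm) after 1 h lysis.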

Homo sapiens [5] = organism: Homo sapiens; test: Selectivity ratio of EC50 for human GIP receptor expressed in HEK293 cells to EC50 for human GLP1R expressed in HEK293 cells; assay type: cell-based; outline: as §1
[6] = Solubility in pH 4.5 acetate buffer at 10 mg/ml after 2 hrs by UPLC-UV analysis; assay type: physicochemical
Outline: (§2)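 Buffers were 100 mM sodium acetate pH 4.5 or 100 mM sodium phosphate pH 7.4, with or without 0.5% phenol. Solid peptide was dispersed at 10 mg/mL, with content corrected by UPLC-MS and ion chromatography, and gently agitated for 2 h. After centrifugation (15 min, 3000 rcf), the supernatant was diluted 1:10 and quantified by UPLC-UV against a DMSO standard curve.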

[7] = Solubility in pH 4.5 acetate buffer at 10 mg/ml after 2 hrs in presence of 0.5% phenol by UPLC-UV analysis; assay type: physicochemical; outline: as §2
[8] = Solubility in pH 4.5 phosphate buffer at 10 mg/ml after 2 hrs in presence of 0.5% phenol by UPLC-UV analysis; assay type: physicochemical
[9] = Solubility in pH 4.5 acetate buffer at 10 mg/ml after 2 hrs by UPLC-UV analysis

T1 sequence (P43220 whole entry): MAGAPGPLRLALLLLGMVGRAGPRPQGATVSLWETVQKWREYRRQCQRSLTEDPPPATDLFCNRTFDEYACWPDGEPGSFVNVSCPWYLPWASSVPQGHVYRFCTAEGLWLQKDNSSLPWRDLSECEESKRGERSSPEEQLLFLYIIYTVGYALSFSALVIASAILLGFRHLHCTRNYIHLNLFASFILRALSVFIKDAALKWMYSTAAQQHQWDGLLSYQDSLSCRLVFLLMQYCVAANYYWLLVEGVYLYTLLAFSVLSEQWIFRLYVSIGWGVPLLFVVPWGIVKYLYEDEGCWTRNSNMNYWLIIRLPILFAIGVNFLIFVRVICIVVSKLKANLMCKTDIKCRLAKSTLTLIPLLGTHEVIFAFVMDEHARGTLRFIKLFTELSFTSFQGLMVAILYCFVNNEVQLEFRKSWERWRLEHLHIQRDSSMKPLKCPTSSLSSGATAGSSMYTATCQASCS
Chain of Glucagon receptor (P47871 whole entry): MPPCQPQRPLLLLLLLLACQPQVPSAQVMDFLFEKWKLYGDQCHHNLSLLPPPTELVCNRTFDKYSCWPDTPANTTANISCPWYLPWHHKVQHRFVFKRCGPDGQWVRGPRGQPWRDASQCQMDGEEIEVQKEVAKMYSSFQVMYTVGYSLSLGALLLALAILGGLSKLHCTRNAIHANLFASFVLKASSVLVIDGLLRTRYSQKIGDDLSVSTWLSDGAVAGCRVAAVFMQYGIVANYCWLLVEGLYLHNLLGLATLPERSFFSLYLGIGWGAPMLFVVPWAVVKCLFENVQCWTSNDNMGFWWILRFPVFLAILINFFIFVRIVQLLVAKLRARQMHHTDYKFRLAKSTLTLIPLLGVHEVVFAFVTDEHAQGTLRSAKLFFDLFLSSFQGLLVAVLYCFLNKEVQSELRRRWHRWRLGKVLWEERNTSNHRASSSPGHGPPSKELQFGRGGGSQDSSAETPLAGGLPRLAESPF

Work on `CC[C@H](C)[C@H](NC(=O)[C@H](Cc1ccccc1)NC(=O)[C@H](CC(C)C)NC(=O)[C@H](CCCCN)NC(=O)[C@H](C)NC(=O)[C@H](CCCNC(=N)N)NC(=O)[C@H](CCC(N)=O)NC(=O)[C@H](CCC(=O)O)NC(=O)[C@H](CC(=O)O)NC(=O)[C@H](CC(C)C)NC(=O)[C@H](CCC(N)=O)NC(=O)[C@H](CCCCN)NC(=O)[C@H](CO)NC(=O)[C@H](CC(C)C)NC(=O)[C@H](CC(=O)O)NC(=O)[C@H](CO)NC(=O)[C@@H](NC(=O)[C@H](Cc1ccccc1)NC(=O)[C@@H](NC(=O)CNC(=O)[C@H](CCC(N)=O)NC(=O)C(C)(C)NC(=O)[C@@H](N)Cc1cnc[nH]1)[C@@H](C)O)[C@@H](C)O)C(=O)N[C@@H](CCC(=O)O)C(=O)N[C@@H](Cc1c[nH]c2ccccc12)C(=O)N[C@@H](CC(C)C)C(=O)NC(C)(C)C(=O)N[C@@H](C)C(=O)NCC(=O)NCC(=O)N1CCC[C@H]1C(=O)N[C@@H](CO)C(=O)N[C@@H](CO)C(=O)NCC(=O)N[C@@H](C)C(=O)N1CCC[C@H]1C(=O)N1CCC[C@H]1C(=O)N1CCC[C@H]1C(=O)N[C@@H](CO)C(N)=O` yielded an IC50 [1] of 26 nM.
Work on `CCCCCCCCCCCCCCCCCCC(=O)N[C@@H](CCC(=O)NCCCC[C@H](NC(=O)[C@H](CCC(N)=O)NC(=O)[C@H](CCCCN)NC(=O)[C@H](CO)NC(=O)[C@H](CC(C)C)NC(=O)[C@H](CC(=O)O)NC(=O)[C@H](CO)NC(=O)[C@@H](NC(=O)[C@H](Cc1ccccc1)NC(=O)[C@@H](NC(=O)CNC(=O)[C@H](CCC(N)=O)NC(=O)C(C)(C)NC(=O)[C@@H](N)Cc1cnc[nH]1)[C@@H](C)O)[C@@H](C)O)C(=O)N[C@@H](CC(=O)O)C(=O)N[C@@H](CCC(=O)O)C(=O)N[C@@H](CCC(N)=O)C(=O)N[C@@H](CCCNC(=N)N)C(=O)N[C@@H](C)C(=O)N[C@@H](CCCCN)C(=O)N[C@@H](CC(C)C)C(=O)N[C@@H](Cc1ccccc1)C(=O)N[C@H](C(=O)N[C@@H](CCC(=O)O)C(=O)N[C@@H](Cc1c[nH]c2ccccc12)C(=O)N[C@@H](CC(C)C)C(=O)NC(C)(C)C(=O)N[C@@H](C)C(=O)NCC(=O)NCC(=O)N1CCC[C@H]1C(=O)N[C@@H](CO)C(=O)N[C@@H](CO)C(=O)NCC(=O)N[C@@H](C)C(=O)N1CCC[C@H]1C(=O)N1CCC[C@H]1C(=O)N1CCC[C@H]1C(=O)N[C@@H](CO)C(N)=O)[C@@H](C)CC)C(=O)O` yielded an EC50 [2] of 0.0014 nM, an EC50 (Glucagon receptor) of 0.0067 nM and an EC50 [3] of 0.102 nM. For the same compound, the Ratio EC50 (Homo sapiens [4]) was 5 and the Ratio EC50 (Homo sapiens [5]) was 73.
In the case of `CCCCCCCCCCCCCCCCC(=O)N[C@@H](CCC(=O)N[C@@H](CCC(=O)NCCCC[C@H](NC(=O)[C@H](CCC(N)=O)NC(=O)[C@H](CCCCN)NC(=O)[C@H](CO)NC(=O)[C@H](CC(C)C)NC(=O)[C@H](CC(=O)O)NC(=O)[C@H](CO)NC(=O)[C@@H](NC(=O)[C@H](Cc1ccccc1)NC(=O)[C@@H](NC(=O)CNC(=O)[C@H](CCC(N)=O)NC(=O)C(C)(C)NC(=O)[C@@H](N)Cc1cnc[nH]1)[C@@H](C)O)[C@@H](C)O)C(=O)N[C@@H](CC(=O)O)C(=O)N[C@@H](CCC(=O)O)C(=O)N[C@@H](CCC(N)=O)C(=O)N[C@@H](CCCNC(=N)N)C(=O)N[C@@H](C)C(=O)N[C@@H](CCCCN)C(=O)N[C@@H](CC(C)C)C(=O)N[C@@H](Cc1ccccc1)C(=O)N[C@H](C(=O)N[C@@H](CCC(=O)O)C(=O)N[C@@H](Cc1c[nH]c2ccccc12)C(=O)N[C@@H](CC(C)C)C(=O)NC(C)(C)C(=O)N[C@@H](C)C(=O)NCC(=O)NCC(=O)N1CCC[C@H]1C(=O)N[C@@H](CO)C(=O)N[C@@H](CO)C(=O)NCC(=O)N[C@@H](C)C(=O)N1CCC[C@H]1C(=O)N1CCC[C@H]1C(=O)N1CCC[C@H]1C(=O)N[C@@H](CO)C(N)=O)[C@@H](C)CC)C(=O)O)C(=O)O`, the EC50 [2] is reported as 0.0022 nM, the EC50 (Glucagon receptor) is reported as 0.0276 nM and the EC50 [3] is reported as 2.03 nM. It also gave a Ratio EC50 (Homo sapiens [4]) of 13, a solubility at 2 h [6] of no less than 10000 µg/mL and a solubility at 2 h [7] of 1200 µg/mL. It also gave a solubility at 2 h [8] of no less than 10000 µg/mL and a solubility at 2 h [9] of no less than 10000 µg/mL.
In the case of `CC[C@H](C)[C@H](NC(=O)[C@H](Cc1ccccc1)NC(=O)[C@H](CC(C)C)NC(=O)[C@H](CCCCN)NC(=O)[C@H](C)NC(=O)[C@H](CS)NC(=O)[C@H](CCC(N)=O)NC(=O)[C@H](CCC(=O)O)NC(=O)[C@H](CC(=O)O)NC(=O)[C@H](CC(C)C)NC(=O)[C@H](CCC(N)=O)NC(=O)[C@H](CCCCN)NC(=O)[C@H](CO)NC(=O)[C@H](CC(C)C)NC(=O)[C@@H](N)CC(=O)O)C(=O)N[C@@H](CCC(=O)O)C(=O)N[C@@H](Cc1c[nH]c2ccccc12)C(=O)N[C@@H](CC(C)C)C(=O)N[C@@H](C)C(=O)N[C@@H](C)C(=O)NCC(=O)NCC(=O)N1CCC[C@H]1C(=O)N[C@@H](CO)C(=O)N[C@@H](CO)C(=O)NCC(=O)N[C@@H](C)C(=O)N1CCC[C@H]1C(=O)N1CCC[C@H]1C(=O)N1CCC[C@H]1C(=O)N[C@@H](CS)C(N)=O` (H-DLSKQLDEQCAKLFIEWLAAGGPSSGAPPPC-NH2), the EC50 [3] is reported as greater than 100000 nM and the IC50 [1] is reported as 1130 nM.
In the case of `CCCCCCCCCCCCCCCCC(=O)N[C@@H](CCC(=O)NCCCC[C@H](NC(=O)[C@H](CCC(N)=O)NC(=O)[C@H](CCCCN)NC(=O)[C@H](CO)NC(=O)[C@H](CC(C)C)NC(=O)[C@H](CC(=O)O)NC(=O)[C@H](CO)NC(=O)[C@@H](NC(=O)[C@H](Cc1ccccc1)NC(=O)[C@@H](NC(=O)CNC(=O)[C@H](CCC(N)=O)NC(=O)C(C)(C)NC(=O)[C@@H](N)Cc1cnc[nH]1)[C@@H](C)O)[C@@H](C)O)C(=O)N[C@@H](CC(=O)O)C(=O)N[C@@H](CCC(=O)O)C(=O)N[C@@H](CCC(N)=O)C(=O)N[C@@H](CCCNC(=N)N)C(=O)N[C@@H](C)C(=O)N[C@@H](CCCCN)C(=O)N[C@@H](CC(C)C)C(=O)N[C@@H](Cc1ccccc1)C(=O)N[C@H](C(=O)N[C@@H](CCC(=O)O)C(=O)N[C@@H](Cc1c[nH]c2ccccc12)C(=O)N[C@@H](CC(C)C)C(=O)NC(C)(C)C(=O)N[C@@H](C)C(=O)NCC(=O)NCC(=O)N1CCC[C@H]1C(=O)N[C@@H](CO)C(=O)N[C@@H](CO)C(=O)NCC(=O)N[C@@H](C)C(=O)N1CCC[C@H]1C(=O)N1CCC[C@H]1C(=O)N1CCC[C@H]1C(=O)N[C@@H](CO)C(N)=O)[C@@H](C)CC)C(=O)O`, the EC50 [2] is reported as 0.0064 nM, the EC50 (Glucagon receptor) is reported as 0.0154 nM and the EC50 [3] is reported as 1.16 nM. The Ratio EC50 (Homo sapiens [5]) was 181.
